Assay results published in ChEMBL document CHEMBL3526048, “In vitro metabolism of rivoglitazone, a novel peroxisome proliferator-activated receptor γ agonist, in rat, monkey, and human liver microsomes and freshly isolated hepatocytes” (Drug Metab Dispos, 2011).

Key:
[1] = target: Cytochrome P450 2D6 (Homo sapiens, UniProt P10635); assay: Activity of human CYP2D6 expressed in microsomes isolated from baculovirus infected insect cell assessed as enzyme-mediated compound formation treated with [14C]-rivoglitazone at 20 uM after 2 hrs by radio-HPLC/LC-MS/MS analysis in presence of NADPH-generating system; type: ADME
Cytochrome P450 2D6, sequence (P10635 whole entry): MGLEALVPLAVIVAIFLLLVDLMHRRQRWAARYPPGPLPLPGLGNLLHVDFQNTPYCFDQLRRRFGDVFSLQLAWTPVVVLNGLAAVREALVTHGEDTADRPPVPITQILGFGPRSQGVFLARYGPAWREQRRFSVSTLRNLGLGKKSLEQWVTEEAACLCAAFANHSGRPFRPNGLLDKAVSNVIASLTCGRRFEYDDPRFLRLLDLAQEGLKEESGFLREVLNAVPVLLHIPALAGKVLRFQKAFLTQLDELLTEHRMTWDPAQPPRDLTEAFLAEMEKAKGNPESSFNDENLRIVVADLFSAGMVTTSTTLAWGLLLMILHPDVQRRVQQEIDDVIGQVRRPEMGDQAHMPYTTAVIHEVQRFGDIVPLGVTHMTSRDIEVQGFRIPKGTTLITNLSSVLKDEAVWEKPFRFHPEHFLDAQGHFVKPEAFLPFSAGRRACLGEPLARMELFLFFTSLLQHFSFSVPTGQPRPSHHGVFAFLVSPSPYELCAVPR
Procedure, shortened: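 Baculovirus-insect-cell microsomes expressing the human CYP (1 mg/ml protein) were incubated with [14C]rivoglitazone (20 μM) in 50 mM potassium phosphate (pH 7.4) or 100 mM Tris-HCl (pH 7.5) with an NADPH-generating system (2 mM NADP+, 20 mM glucose 6-phosphate, 2 units/ml G6PDH, 10 mM MgCl2) for 2 h at 37°C. Insect-cell control supersomes served as the control. Reactions were stopped with acetonitrile, and the concentrated supernatants were analysed by radio-HPLC, LC-MS and LC-MS/MS.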

[2] = target: T1, UDP-glucuronosyltransferase 1A1 (Homo sapiens, UniProt P22309); assay: Activity of human UGT1A1 expressed in microsomes isolated from baculovirus infected insect cell assessed as enzyme-mediated 2-mercapto-3-(4-((6-methoxy-1-methyl-1H-benzo[d]imidazol-2-yl)methoxy)phenyl)propanoic acid formation at 20 uM after 4 hrs by radio-HPLC/LC-MS/MS analysis in presence of UDPGA; type: ADME
T1 sequence (P22309 whole entry): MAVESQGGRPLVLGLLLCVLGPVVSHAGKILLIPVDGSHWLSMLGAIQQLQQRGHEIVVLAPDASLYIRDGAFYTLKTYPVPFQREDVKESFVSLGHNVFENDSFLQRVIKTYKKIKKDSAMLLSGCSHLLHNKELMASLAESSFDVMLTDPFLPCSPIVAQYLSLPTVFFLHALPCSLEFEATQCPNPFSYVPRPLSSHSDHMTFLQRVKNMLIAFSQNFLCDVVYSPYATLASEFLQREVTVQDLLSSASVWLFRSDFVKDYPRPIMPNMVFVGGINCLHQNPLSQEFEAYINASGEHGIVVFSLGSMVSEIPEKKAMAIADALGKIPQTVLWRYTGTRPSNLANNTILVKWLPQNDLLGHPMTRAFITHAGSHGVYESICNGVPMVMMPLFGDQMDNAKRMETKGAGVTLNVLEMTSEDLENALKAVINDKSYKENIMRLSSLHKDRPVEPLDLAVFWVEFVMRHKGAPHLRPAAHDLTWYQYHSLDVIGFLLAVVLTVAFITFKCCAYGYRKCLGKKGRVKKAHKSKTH
Procedure, shortened: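 Alamethicin (50 μg/mg protein, 15 min on ice) pretreated expressed human UGT microsomes (1 mg/ml protein) from baculovirus-infected insect cells. Incubation with [¹⁴C]rivoglitazone (20 μM) in 100 mM Tris-HCl (pH 7.5) with 10 mM MgCl₂, started by 5 mM UDPGA, 4 h at 37°C with shaking. UGT insect-cell control supersomes were run alongside. Acetonitrile stop, concentrated supernatant analysed by radio-HPLC, LC-MS and LC-MS/MS.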

[3] = target: T2, UDP-glucuronosyltransferase 1A3 (Homo sapiens, UniProt P35503); assay: Activity of human UGT1A3 expressed in microsomes isolated from baculovirus infected insect cell assessed as enzyme-mediated 3-(4-((6-methoxy-1-methyl-1H-benzo[d]imidazol-2-yl)methoxy)phenyl)-2-(methylsulfonyl)propanamide formation at 20 uM after 4 hrs by radio-HPLC/LC-MS/MS analysis in presence of NADPH-generating system/SAM; type: ADME
T2 sequence (P35503 whole entry): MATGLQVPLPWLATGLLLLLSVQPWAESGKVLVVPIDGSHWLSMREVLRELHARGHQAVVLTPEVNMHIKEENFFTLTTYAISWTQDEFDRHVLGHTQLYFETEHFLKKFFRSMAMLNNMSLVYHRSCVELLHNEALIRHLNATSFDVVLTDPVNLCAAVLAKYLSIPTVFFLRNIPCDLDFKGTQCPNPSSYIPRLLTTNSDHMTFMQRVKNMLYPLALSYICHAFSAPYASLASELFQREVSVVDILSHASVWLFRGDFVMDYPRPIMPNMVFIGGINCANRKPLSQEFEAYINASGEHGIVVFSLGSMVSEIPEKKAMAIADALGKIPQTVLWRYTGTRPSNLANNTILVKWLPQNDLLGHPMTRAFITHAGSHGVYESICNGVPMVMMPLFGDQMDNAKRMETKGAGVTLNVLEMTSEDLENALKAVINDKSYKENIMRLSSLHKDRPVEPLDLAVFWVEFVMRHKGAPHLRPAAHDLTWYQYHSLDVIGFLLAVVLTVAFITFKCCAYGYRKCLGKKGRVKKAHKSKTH

[4] = Drug metabolism in rat hepatocytes assessed as formation of (2S,3S,4S,5R,6R)-3,4,5-trihydroxy-6-(5-(4-((6-methoxy-1-methyl-1H-benzo[d]imidazol-2-yl)methoxy)benzyl)-2,4-dioxothiazolidin-3-yl)tetrahydro-2H-pyran-2-carboxylic acid at 30 uM after 3 hrs by radio-HPLC/LC-MS/MS analysis; type: ADME, cell-based, Hepatocyte
[5] = Drug metabolism in cynomolgus monkey liver microsomes assessed as formation of (2S,3S,4S,5R,6R)-6-((1-carboxy-2-(4-((6-methoxy-1-methyl-1H-benzo[d]imidazol-2-yl)methoxy)phenyl)ethylthio)carbonylamino)-3,4,5-trihydroxytetrahydro-2H-pyran-2-carboxylic acid at 20 uM after 4 hrs by radio-HPLC/LC-MS/MS analysis in presence of UDPGA and UDPGA/SAM; type: ADME, Macaca fascicularis
[6] = target: Cytochrome P450 3A5 (Homo sapiens, UniProt P20815); assay: Activity of human CYP3A5 expressed in microsomes isolated from baculovirus infected insect cell assessed as enzyme-mediated 2-hydroxy-3-(4-((6-methoxy-1-methyl-1H-benzo[d]imidazol-2-yl)methoxy)phenyl)propanamide formation at 20 uM after 2 hrs by radio-HPLC/LC-MS/MS analysis in presence of NADPH-generating system and NADPH-generating system/SAM; type: ADME
Cytochrome P450 3A5, sequence (P20815 whole entry): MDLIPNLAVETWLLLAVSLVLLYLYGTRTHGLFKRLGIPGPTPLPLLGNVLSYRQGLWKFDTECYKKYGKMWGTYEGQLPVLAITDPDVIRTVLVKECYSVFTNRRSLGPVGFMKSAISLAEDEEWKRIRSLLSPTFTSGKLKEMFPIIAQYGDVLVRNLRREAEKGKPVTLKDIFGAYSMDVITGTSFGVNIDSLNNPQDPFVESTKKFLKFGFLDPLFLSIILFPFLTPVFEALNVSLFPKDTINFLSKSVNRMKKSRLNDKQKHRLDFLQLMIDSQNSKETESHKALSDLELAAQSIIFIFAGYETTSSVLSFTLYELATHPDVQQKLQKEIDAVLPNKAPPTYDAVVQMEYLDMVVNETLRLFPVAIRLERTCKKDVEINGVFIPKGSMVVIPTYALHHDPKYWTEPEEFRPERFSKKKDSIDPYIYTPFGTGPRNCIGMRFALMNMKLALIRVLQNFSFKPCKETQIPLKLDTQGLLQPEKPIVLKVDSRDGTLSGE
Procedure, shortened: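 cDNA-expressed human CYP3A5 in baculovirus-insect-cell microsomes (1 mg/ml protein) was incubated with [¹⁴C]rivoglitazone (20 μM) in 50 mM potassium phosphate (pH 7.4) or 100 mM Tris-HCl (pH 7.5). NADPH-generating system: 2 mM NADP⁺, 20 mM glucose 6-phosphate, 2 units/ml G6PDH, 10 mM MgCl₂. Incubation ran 2 h at 37°C with shaking; insect-cell control supersomes served as control. Acetonitrile stop, supernatant concentrated, then radio-HPLC, LC-MS and LC-MS/MS.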

[7] = tested on: Liver microsome; assay: Drug metabolism in human liver microsomes assessed as formation of 2-hydroxy-3-(4-((6-methoxy-1-methyl-1H-benzo[d]imidazol-2-yl)methoxy)phenyl)propanamide at 20 uM after 2 hrs by radio-HPLC/LC-MS/MS analysis in presence of NADPH-generating system and NADPH-generating system/SAM; type: ADME
[8] = Drug metabolism in monkey hepatocytes assessed as formation of 3-(4-((6-methoxy-1-methyl-1H-benzo[d]imidazol-2-yl)methoxy)phenyl)-2-(methylthio)propanamide at 30 uM after 3 hrs by radio-HPLC/LC-MS/MS analysis in presence of NADPH-generating system/SAM; details: cynomolgus monkey
[9] = Drug metabolism in rat hepatocytes assessed as formation of 5-(4-((6-methoxy-1H-benzo[d]imidazol-2-yl)methoxy)benzyl)thiazolidine-2,4-dione at 30 uM after 3 hrs by radio-HPLC/LC-MS/MS analysis in presence of NADPH-generating system and NADPH-generating system/SAM; type: ADME, cell-based, Hepatocyte
[10] = Drug metabolism in cynomolgus monkey liver microsomes assessed as formation of 3-(4-((6-methoxy-1-methyl-1H-benzo[d]imidazol-2-yl)methoxy)phenyl)-2-(methylsulfinyl)propanamide at 20 uM after 2 hrs by radio-HPLC/LC-MS/MS analysis in presence of NADPH-generating system/SAM; type: ADME, Macaca fascicularis

Row | SMILES | Drug metabolism [1] | Drug metabolism [2] | Drug metabolism [3] | Drug metabolism [4] | Drug metabolism [5] | Drug metabolism [6] | Drug metabolism [7] | Drug metabolism [8] | Drug metabolism [9] | Drug metabolism [10]
1 | COc1ccc2nc(COc3ccc(CC(S)C(=O)O)cc3)n(C)c2c1 (stereo not given) | metabolite_detected | – | – | – | – | – | – | – | – | –
2 | COc1ccc2nc(COc3ccc(C[14CH]4SC(=O)NC4=O)cc3)n(C)c2c1.Cl (racemic) | – | metabolite_not_detected | metabolite_not_detected | metabolite_detected | metabolite_detected | metabolite_detected | metabolite_detected | metabolite_detected | metabolite_detected | metabolite_detected
